SMILES strings stand for the structures. Activity calls are given as the source filed them. No cut-off for these calls is given here.

Test [1] has as its target T1, Signal transducer and activator of transcription 1-alpha/beta (Homo sapiens, UniProt P42224).
T1 sequence (P42224 whole entry): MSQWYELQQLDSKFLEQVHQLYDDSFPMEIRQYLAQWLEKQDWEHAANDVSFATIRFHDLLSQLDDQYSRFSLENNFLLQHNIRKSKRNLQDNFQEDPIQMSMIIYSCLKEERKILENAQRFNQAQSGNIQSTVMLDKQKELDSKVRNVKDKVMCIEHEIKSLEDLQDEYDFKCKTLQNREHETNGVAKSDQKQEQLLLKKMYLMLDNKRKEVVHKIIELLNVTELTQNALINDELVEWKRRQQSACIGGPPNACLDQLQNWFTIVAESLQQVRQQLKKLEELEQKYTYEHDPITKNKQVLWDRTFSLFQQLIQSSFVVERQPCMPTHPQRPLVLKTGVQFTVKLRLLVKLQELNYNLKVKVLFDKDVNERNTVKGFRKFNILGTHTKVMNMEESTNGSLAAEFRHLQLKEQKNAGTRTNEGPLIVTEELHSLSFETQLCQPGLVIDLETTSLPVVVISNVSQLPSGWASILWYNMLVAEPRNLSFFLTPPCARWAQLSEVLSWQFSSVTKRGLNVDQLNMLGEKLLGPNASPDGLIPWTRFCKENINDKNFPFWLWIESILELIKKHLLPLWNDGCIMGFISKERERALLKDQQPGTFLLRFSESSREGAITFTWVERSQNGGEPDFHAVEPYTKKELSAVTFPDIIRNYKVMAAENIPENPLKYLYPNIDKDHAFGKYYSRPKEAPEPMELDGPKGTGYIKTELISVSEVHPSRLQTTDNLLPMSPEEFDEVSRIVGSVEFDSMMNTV
The test can be described thus: Binding affinity to Stat1 (unknown origin) using 5-FAM-GpYLPQTV-NH2 as probe assessed as phosphopetide complex formation after 30 mins by fluorescence polarization assay. Put shortly: (§1)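 Fluorescence polarization. Recombinant STAT protein was incubated with the 5-FAM-GpYLPQTV-NH2 peptide probe and inhibitor for 30 min. Polarized fluorescence was plotted against inhibitor concentration, and IC50 was obtained by fitting a dose-response curve.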
(In general: Polarisation of emitted light reports the rotation of a fluorescent probe.)

In test [2] the target is T2, Signal transducer and activator of transcription 3 (Homo sapiens, UniProt P40763). The test can be described thus: Inhibition of IL-6-induced Stat3 phosphorylation in serum-starved human U937 cells at 10 to 20 uM incubated for 4 hrs prior to IL-6 induction measured after 15 mins by phopsho-flow cytometric analysis. The note with it: U-937. Format: cell-based. Put shortly:
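Serum-starved U937 cells were pretreated with compound for 4 h, then stimulated 15 min with IL-6 (Stat3), GM-CSF (Stat5) or IFN (Stat1). Phosphorylation of each STAT was quantified by phospho-flow cytometry.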
On the technique in general: In flow cytometry, cells or beads pass a laser one at a time.

In test [3] the test system is JJN-3. The experiment in a line: Induction of apoptosis in human JJN-3 cells assessed as induction of PARP cleavage at 10 to 30 uM by Western blot analysis. In kind it is functional, cell-based. Put shortly:
(§2)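 Treated cells were washed in cold PBS and lysed 30 min on ice in Tris-HCl pH 7.4/NaCl/EDTA/1% NP-40 with PMSF, vanadate and protease inhibitors. Lysates were Bradford-normalized, and 10-30 µg protein was run on 7-10% SDS-PAGE and transferred to PVDF. Blots were blocked in 5% BSA/TBST, probed overnight at 4 °C, then with HRP secondary, and detected by ECL.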
Background: In western blotting, separated proteins are transferred to a membrane and probed.

Test [4] addresses T2, Signal transducer and activator of transcription 3. The test can be described thus: Inhibition of Stat3 in human JJN-3 cells assessed as downregulation of BCL-xL protein expression. Format: cell-based. Put shortly:
as §2

Test [5] has the same target. The test can be described thus: Inhibition of Stat3-mediated luciferase expression in human XG6 cells after 6 hrs. Format: cell-based. The gist of the method:
(§3)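 Myeloma cells stably carried a Stat3-driven firefly luciferase reporter (puromycin-selected) and a CMV-driven Renilla luciferase internal control (hygromycin-selected), each selected for 2 weeks. After drug treatment, dual luciferase activity was read as relative luciferase units, firefly/Renilla.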

Test [6] shares this target. The test can be described thus: Inhibition of Stat3-mediated luciferase expression in human 8226 cells after 6 hrs. In kind it is cell-based. Put shortly:
as §3

For test [7], the system named is JJN-3. The experiment in a line: Cytotoxicity against human JJN-3 cells assessed as inhibition of cell viability after 72 hrs by MTT assay. Format: functional, cell-based. The gist of the method:
(§4)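 Myeloma lines were seeded at 1-3 x 10^4 cells per well onto compound or vehicle, in triplicate, and cultured 72 h at 37 °C in 5% CO2. Viability was measured colorimetrically by MTT assay relative to DMSO control. EC50 was fitted to a standard dose-response curve where applicable.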

The next test relates to RPMI-8226. The test can be described thus: Cytotoxicity against human RPMI8226 cells assessed as inhibition of cell viability after 72 hrs by MTT assay. Format: functional, cell-based. Put shortly:
as §4

Another test relates to NCI-H929. The experiment in a line: Cytotoxicity against human NCI-H929 cells assessed as inhibition of cell viability after 72 hrs by MTT assay. In kind it is functional, cell-based. Put shortly:
as §4

A further test has as its system DU-145. The experiment in a line: Cytotoxicity against human DU145 cells assessed as cell viability after 72 hrs by MTS assay. Format: functional, cell-based. As to conditions: DU-145, 72 h. The gist of the method:
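Cells were seeded at 1-3 x 10^4 per well into wells already holding compound or vehicle, in triplicate. Incubation was 72 h at 37 °C in 5% CO2. Viability was read by MTS colorimetry relative to DMSO control, and EC50 was fitted to a standard dose-response curve where applicable.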

For test [8], the target named is T2, Signal transducer and activator of transcription 3. The test can be described thus: Competitive binding affinity to Stat3 SH2 domain (unknown origin) using 5-FAM-GpYLPQTV-NH2 as probe assessed as phosphopetide complex formation after 30 mins by fluorescence polarization assay. Put shortly: as §1

T2 sequence (P40763 whole entry): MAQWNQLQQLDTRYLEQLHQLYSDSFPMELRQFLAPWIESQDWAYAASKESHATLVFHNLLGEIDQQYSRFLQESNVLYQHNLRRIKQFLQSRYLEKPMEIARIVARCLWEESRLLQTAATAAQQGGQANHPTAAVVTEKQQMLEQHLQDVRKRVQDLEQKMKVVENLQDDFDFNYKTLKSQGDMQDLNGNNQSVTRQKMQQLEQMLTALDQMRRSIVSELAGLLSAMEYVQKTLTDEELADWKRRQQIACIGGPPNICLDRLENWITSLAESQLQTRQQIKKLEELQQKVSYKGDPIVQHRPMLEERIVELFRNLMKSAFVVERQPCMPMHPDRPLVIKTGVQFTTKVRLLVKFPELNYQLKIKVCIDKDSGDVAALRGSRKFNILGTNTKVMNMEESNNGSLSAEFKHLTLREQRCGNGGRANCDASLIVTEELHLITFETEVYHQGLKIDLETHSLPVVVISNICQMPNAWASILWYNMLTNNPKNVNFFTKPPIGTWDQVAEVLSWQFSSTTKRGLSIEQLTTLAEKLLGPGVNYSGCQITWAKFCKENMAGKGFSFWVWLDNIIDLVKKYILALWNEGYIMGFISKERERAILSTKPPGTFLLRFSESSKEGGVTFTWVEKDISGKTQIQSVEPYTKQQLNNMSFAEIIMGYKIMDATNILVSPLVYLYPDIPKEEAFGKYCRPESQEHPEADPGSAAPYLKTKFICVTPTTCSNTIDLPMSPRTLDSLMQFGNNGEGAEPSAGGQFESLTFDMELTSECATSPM

A word on the IC50: it is the point on the concentration scale where inhibition reaches its midpoint. Consider `Cc1ccc(S(=O)(=O)N(CC(=O)N(Cc2ccc(C3CCCCC3)cc2)c2ccc(C(=O)O)c(O)c2)Cc2ccccc2C(F)(F)F)cc1`, for which the values for the IC50 (in test [1]; in the test with DU-145; in test [8]) were 5.8 µM, 16 µM and 2.8 µM, respectively. In addition, the inhibition result in test [2] was “Active”. Moreover, the result in the test with JJN-3 [3] was Active. Also, the inhibition entry in [4] is “inactive”. Besides, the inhibition result (in test [5]; in [6]; with JJN-3 [7]; in the test with RPMI-8226; in the test on NCI-H929) was “Dose-dependent effect” throughout.

With `O=C(O)c1ccc(N(Cc2ccc(C3CCCCC3)cc2)C(=O)CN(Cc2ccccc2C(F)(F)F)S(=O)(=O)c2c(F)c(F)c(F)c(F)c2F)cc1O`, the figures for the IC50 (in test [1]; in the test on DU-145; in [8]) were 10.9 µM, 14 µM and 12.8 µM, respectively. The inhibition entry in test [2] is “Active”. Moreover, in test [4], the inhibition result is “inactive”. In addition, the inhibition entry (in test [5]; in test [6]; in the test with JJN-3 [7]; in the test with RPMI-8226; in the test on NCI-H929) was “Dose-dependent effect” in each case.

The values are drawn from ChEMBL document CHEMBL2429859, “Inhibiting aberrant signal transducer and activator of transcription protein activation with tetrapodal, small molecule Src homology 2 domain binders: promising agents against multiple myeloma” (J Med Chem, 2013).
